# Test results reported in PMC9589333 (ERJ Open Research, 2022).
# Assays:
# [1] = Phase I study: pharmacokinetics of BI 1015550 in plasma and urine; assay type: in vivo, human; conditions: for AUCτ,1 / Cmax / RA,AUC (accumulation ratio) / RA,Cmax (accumulation ratio) / AUCτ,ss / CLR,0–120 (renal clearance) / fe0–120 (fraction excreted unchanged in urine 0–120 h) / AUC0−∞: gMean; for AUCτ,ss: steady state
# In short: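 Oral test compound was given to healthy males as single doses (36 or 48 mg, fasted) or 6 or 12 mg twice daily (fed). Twice-daily dosing was a morning dose on day 1, none on day 2 (34-h sampling), days 3–13 twice daily, and a morning dose on day 14. Read-outs were plasma Cmax, AUC0–∞, first-dose and steady-state AUCτ, accumulation ratios and 0–120 h urinary excretion, reported as gMean with gCV.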
# [2] = Phase Ic study: pharmacokinetics of BI 1015550 in plasma; assay type: in vivo, human
# In short: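 IPF patients received oral 18 mg twice daily. Plasma Cmax and AUCτ,1 were taken after the first dose on day 1, and Cmax,ss and AUCτ,ss after the morning dose on day 14. Accumulation ratios were calculated as steady-state over single-dose values. Results are reported as geometric mean with gCV.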
# healthy male subjects = assay: Phase I study; assay type: in vivo, human; conditions: for Body weight, mean±SD change from baseline: placebo 0.21±1.06
# In short: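 Healthy males aged 18–45 years with BMI 18.5–29.9 kg·m−2, partially randomised to oral test compound or matching placebo. Single doses were 36 or 48 mg, fasted and patient-blinded. Twice-daily doses were 6 or 12 mg over 14 days, fed and double-blind. Drug-related AEs were graded mild, moderate or severe. ECG, laboratory tests and, for multiple dosing, suicidality were also assessed. Descriptive statistics only.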
# human lung fibroblast = conditions: in vitro; cited from earlier work
# [3] = test system: patients with idiopathic pulmonary fibrosis; assay: Phase Ic study: exploratory lung function efficacy endpoints; assay type: in vivo, human; conditions: IPF, 18 mg twice daily
# [4] = test system: patients with idiopathic pulmonary fibrosis; assay: Phase Ic study; assay type: in vivo, human
# In short: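 Randomised, double-blind, placebo-controlled within-dose-group study at 11 European sites. Patients with IPF, aged ≥40 years, had no nintedanib or pirfenidone within 30 days and none planned. Dosing was oral, 18 mg twice daily, for up to 12 weeks, reduced to 4 weeks by amendment. Drug-related AEs were graded mild, moderate or severe. ECG, laboratory tests and suicidality were also assessed. Descriptive statistics only.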
# [5] = after single and multiple oral administration
# [6] = IPF, 18 mg twice daily, placebo 40.0%
structure (smiles),measurement,setting,value
[O-][S+]1CCc2nc(N3CCC(c4ncc(Cl)cn4)CC3)nc(NC3(CO)CCC3)c21 (centres unmarked) [BI 1015550],Dose proportionality of AUC,[1]; 36 mg to 48 mg single dose and 6 mg to 12 mg twice daily,dose-proportional increase in AUC
same,Median time from last dosing to the maximum measured concentration,[1]; [5],1.25 to 1.52 h
same,Terminal half-lives,[1]; [5],16 to 27 h
same,"AUCτ,1","[1]; MRD 6 mg twice daily, after first dose, fed, n=8, gCV 24.8%",0.564 µM·h
same,Cmax,"[1]; MRD 6 mg twice daily, after first dose, fed, n=8, gCV 28.2%",103 nM
same,"RA,AUC (accumulation ratio)","[1]; MRD 6 mg twice daily, fed, n=8, gCV 9.91%",1.85
same,"RA,Cmax (accumulation ratio)","[1]; MRD 6 mg twice daily, fed, n=8, gCV 35.0%",1.60
same,"AUCτ,ss","[1]; MRD 6 mg twice daily, fed, n=8, gCV 25.7%",1.05 µM·h
same,"AUCτ,1","[1]; MRD 12 mg twice daily, after first dose, fed, n=8, gCV 15.9%",1.37 µM·h
same,Cmax,"[1]; MRD 12 mg twice daily, after first dose, fed, n=8, gCV 29.9%",229 nM
same,"RA,AUC (accumulation ratio)","[1]; MRD 12 mg twice daily, fed, n=8, gCV 14.8%",1.68
same,"RA,Cmax (accumulation ratio)","[1]; MRD 12 mg twice daily, fed, n=8, gCV 23.6%",1.52
same,"AUCτ,ss","[1]; MRD 12 mg twice daily, fed, n=8, gCV 15.8%",2.3 µM·h
same,"CLR,0–120 (renal clearance)","[1]; SRD 36 mg, fasted, n=4, gCV 21.5%",30.5^+ mL·min^−1
same,fe0–120 (fraction excreted unchanged in urine 0–120 h),"[1]; SRD 36 mg, fasted, n=5, gCV 45.2%",12.5^¶ %
same,Cmax,"[1]; SRD 36 mg, fasted, n=6, gCV 20.7%",710 nM
same,AUC0−∞,"[1]; SRD 36 mg, fasted, n=6, gCV 21.2%",5910 nmol·h/L
same,fe0–120 (fraction excreted unchanged in urine 0–120 h),"[1]; SRD 48 mg, fasted, n=4, gCV 13.4%",12.1^+ %
same,"CLR,0–120 (renal clearance)","[1]; SRD 48 mg, fasted, n=4, gCV 20.6%",25.2^+ mL·min^−1
same,AUC0−∞,"[1]; SRD 48 mg, fasted, n=5, gCV 17.2%",8700^¶ nmol·h·L^−1
same,Cmax,"[1]; SRD 48 mg, fasted, n=6, gCV 15.5%",955 nM
same,Steady state reached,[1]; multiple twice-daily administrations,≤ 6 days
same,"Exposure predictions (AUC0-24,ss) versus predefined exposure threshold",[2]; 24 mg twice-daily dose group (not dosed),exceeded the predefined exposure threshold
same,Administrations until 95% of the steady-state concentration was reached,"[2]; IPF, 18 mg twice daily",approximately five
same,Accumulation ratio based on AUCτ,"[2]; gMean, IPF, 18 mg twice daily",1.87
same,Accumulation ratio based on Cmax,"[2]; gMean, IPF, 18 mg twice daily",1.66
same,"AUCτ,1","[2]; gMean, IPF, 18 mg twice daily, day 1 after first dose, n=10, gCV 18.2%",1.99 µM·h
same,Cmax,"[2]; gMean, IPF, 18 mg twice daily, day 1 after first dose, n=10, gCV 23.1%",277 nM
same,"AUCτ,ss","[2]; gMean, IPF, 18 mg twice daily, day 14 steady state, n=10, gCV 49.5%",3.72 µM·h
same,Difference in pharmacokinetic parameters between healthy volunteers and patients with IPF,[2]; in vivo,no difference
same,Subjects with any AE,"healthy male subjects; MRD 6 mg twice daily, n=8",2 (25.0) n (%)
same,Subjects with investigator-defined drug-related AEs,"healthy male subjects; MRD 6 mg twice daily, n=8",2 (25.0) n (%)
same,"Body weight, mean±SD change from baseline",healthy male subjects; MRD 6 mg twice daily,–1.21±0.43 kg
same,"Clinically relevant laboratory finding: increase in blood triglycerides, considered drug-related",healthy male subjects; MRD 12 mg twice daily,one subject
same,Subjects with any AE,"healthy male subjects; MRD 12 mg twice daily, n=8",5 (62.5) n (%)
same,Subjects with investigator-defined drug-related AEs,"healthy male subjects; MRD 12 mg twice daily, n=8",4 (50.0) n (%)
same,"Body weight, mean±SD change from baseline",healthy male subjects; MRD 12 mg twice daily,–1.34±1.61 kg
same,Suicidal ideation or behaviour (C-SSRS),healthy male subjects; MRD part,No incidence
same,Gastrointestinal disorders,"healthy male subjects; MRD part, placebo 12.5%",18.8%
same,Nervous system disorders (headache),"healthy male subjects; MRD part, placebo 12.5%",31.3%
same,Subjects with AEs,"healthy male subjects; MRD part, placebo 37.5%",43.8%
same,Subjects with any AE,"healthy male subjects; MRD total, n=16",7 (43.8) n (%)
same,Subjects with investigator-defined drug-related AEs,"healthy male subjects; MRD total, n=16",6 (37.5) n (%)
same,Subjects with any AE,"healthy male subjects; SRD 36 mg single dose, n=6",4 (66.7) n (%)
same,Subjects with investigator-defined drug-related AEs,"healthy male subjects; SRD 36 mg single dose, n=6",2 (33.3) n (%)
same,Subjects with any AE,"healthy male subjects; SRD 48 mg single dose, n=6",4 (66.7) n (%)
same,Subjects with investigator-defined drug-related AEs,"healthy male subjects; SRD 48 mg single dose, n=6",4 (66.7) n (%)
same,"Deaths, severe AEs, serious AEs, AEs of special interest or other significant AEs",healthy male subjects; SRD and MRD parts,no reported
same,ECG recordings or vital signs,healthy male subjects; SRD and MRD parts,no clinically relevant findings
same,Intensity of all AEs,healthy male subjects; SRD and MRD parts,mild or moderate
same,Gastrointestinal disorders,"healthy male subjects; SRD part, placebo 16.7%",25.0%
same,Nervous system disorders (headache and dizziness),"healthy male subjects; SRD part, placebo 16.7%",41.7%
same,Subjects with AEs,"healthy male subjects; SRD part, placebo 16.7%",66.7%
same,Subjects with any AE,"healthy male subjects; SRD total, n=12",8 (66.7) n (%)
same,Subjects with investigator-defined drug-related AEs,"healthy male subjects; SRD total, n=12",6 (50.0) n (%)
same,Subjects with drug-related AEs,"healthy male subjects; multiple doses (MRD total), placebo 12.5%",37.5%
same,Subjects with drug-related AEs,"healthy male subjects; single dose (SRD total), placebo 16.7%",50.0%
same,Human lung fibroblast proliferation,human lung fibroblast,inhibition
same,Myofibroblast transformation,human lung fibroblast,inhibition
same,Effect on lung function parameters,[3]; over the course of the trial,no clear effect
same,Trend towards a slight reduction in FVC over time (seen in placebo group),[3]; data not shown,not observed
same,Mean observed weight loss,"[4]; IPF patients treated for up to 12 weeks, placebo –1.18",–1.74 kg
same,12-lead ECG or vital signs,"[4]; IPF, 18 mg twice daily",no clinically relevant findings
same,C-reactive protein (laboratory tests),"[4]; IPF, 18 mg twice daily",slight increase
same,Deaths,"[4]; IPF, 18 mg twice daily",no reported deaths
same,Diarrhoea,"[4]; IPF, 18 mg twice daily",40.0%
same,Nasopharyngitis,"[4]; IPF, 18 mg twice daily",40%
same,"Severe AE (considered drug related, led to discontinuation)","[4]; IPF, 18 mg twice daily",one severe AE of insomnia
same,Suicidal ideation or behaviour (C-SSRS),"[4]; IPF, 18 mg twice daily",no cases
same,"Body weight, difference between the two treatment groups","[4]; IPF, 18 mg twice daily vs placebo",no notable difference
same,AE leading to discontinuation of study drug,"[4]; IPF, 18 mg twice daily, n=10",1 (10.0) n (%)
same,Investigator-defined drug-related AE,"[4]; IPF, 18 mg twice daily, n=10",9 (90.0) n (%)
same,Patients requiring or prolonging hospitalisation,"[4]; IPF, 18 mg twice daily, n=10",1 (10.0) n (%)
same,Patients with AESI (hepatic injury),"[4]; IPF, 18 mg twice daily, n=10",0 (0.0) n (%)
same,Patients with SAEs,"[4]; IPF, 18 mg twice daily, n=10",1 (10.0) n (%)
same,Patients with other significant AEs according to ICH E3,"[4]; IPF, 18 mg twice daily, n=10",1 (10.0) n (%)
same,Severe AEs,"[4]; IPF, 18 mg twice daily, n=10",1 (10.0) n (%)
same,Gastrointestinal disorders,[4]; [6],80.0%
same,Infections and infestations,[4]; [6],50.0%
same,Patients with drug-related AEs,"[4]; IPF, 18 mg twice daily, placebo 60.0%",90.0%
